Reference: ChEMBL document CHEMBL1126705, “16 beta-([18F]fluoro)estrogens: systematic investigation of a new series of fluorine-18-labeled estrogens as potential imaging agents for estrogen-receptor-positive breast tumors” (J Med Chem, 1993)

How the values were obtained:
[1] = target: T1, Estrogen receptor (Rattus norvegicus) (UniProt P06211+Q62986)
[2] = Partition coefficient (logP); assay type: physicochemical; settings: octanol/water
Summary of the method: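 Octanol/water log P estimated from log k'w measured by reversed-phase HPLC (Minick method) on a C8 silica column.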

[3] = test system: Rattus norvegicus; experiment: Tested in vivo for the biodistribution in rat muscle at 1 hour after intravenous dose of 120 microCi of the drug and 15 ug of estradiol; assay type: ADME, organism-based, Muscle tissue
Summary of the method: (§1)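 Immature (25-day-old) female Sprague-Dawley rats, ether-anesthetized, given the fluorine-18-labeled estrogen by femoral vein injection in 10% ethanol saline. […] Other groups were killed by decapitation at 1 or 3 h. Blood and organs were weighed and gamma-counted. Data are % injected dose/g, mean ± SD, typically n = 5 per group.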

[4] = test system: Rattus norvegicus; experiment: Tested in vivo for the biodistribution in rat kidney at 1 hour after intravenous dose of 120 microCi of drug in 10%ethanol saline; assay type: ADME, organism-based
Summary of the method: (§2)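 Female Sprague-Dawley rats (25 days old, 40 g) under ether received 120 μCi of tracer iv (femoral vein; effective specific activity 1306 Ci/mmol) in 10% ethanol saline. They were decapitated at 1 h (n = 6) or 3 h (n = 5). Tissues were weighed and gamma-counted, reported as % injected dose/g, mean ± SD.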

[5] = test system: Rattus norvegicus; experiment: Tested in vivo for the biodistribution in rat ovaries at 1 hour after intravenous dose of 120 microCi of the drug and 15 ug of estradiol; assay type: ADME, organism-based, Female gonad
Summary of the method: as §1

[6] = test system: Rattus norvegicus; experiment: Tested in vivo for the biodistribution in rat kidney at 1 hour after intravenous dose of 120 microCi of the drug and 15 u g of estradiol; assay type: ADME, organism-based
[7] = test system: Rattus norvegicus; experiment: Tested in vivo for the biodistribution in rat bone after 3 hours following an intravenous dose of 120 microCi of drug in 10%ethanol saline; assay type: ADME, organism-based, Bone element
Summary of the method: as §2

[8] = test system: Rattus norvegicus; experiment: Tested in vivo for the biodistribution in rat liver after 3 hours following an intravenous dose of 120 microCi of drug in 10%ethanol saline; assay type: ADME, organism-based
Summary of the method: as §1

[9] = test system: Rattus norvegicus; experiment: Tested in vivo for the biodistribution in rat uterus/blood after 3 hours following an intravenous dose of 120 microCi of drug in 10%ethanol saline; assay type: ADME, organism-based
Summary of the method: (§3)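 Female Sprague-Dawley rats, 25 days old (~40–53 g), ether-anesthetized, given the 18F-labeled estrogen iv via femoral vein in 10% ethanol saline. […] Others were sacrificed by decapitation at 1 or 3 h. Blood and organs were excised, weighed and gamma counted as % injected dose/g, mean ± SD, typically n = 5 (4–6).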

[10] = test system: Rattus norvegicus; experiment: Tested in vivo for the biodistribution in rat fat after 3 hours following an intravenous dose of 120 microCi of drug in 10%ethanol saline; assay type: ADME, organism-based, Adipose tissue
Summary of the method: as §2

[11] = test system: Rattus norvegicus; experiment: Tested in vivo for the biodistribution in rat uterus/blood at 1 hour after intravenous dose of 120 microCi of the drug and 15 ug of estradiol; assay type: ADME, organism-based
Summary of the method: as §3

[12] = test system: Rattus norvegicus; experiment: Tested in vivo for the biodistribution in rat uterus/muscle after 3 hours following an intravenous dose of 120 microCi of drug in 10%ethanol saline; assay type: ADME, organism-based, Muscle tissue
Summary of the method: as §3

[13] = test system: Rattus norvegicus; experiment: Tested in vivo for the biodistribution in blood of female rat at 1 hour after intravenous dose of 120 microCi of the drug and 15 u g of estradiol; assay type: ADME, organism-based
[14] = test system: Rattus norvegicus; experiment: Tested in vivo for the biodistribution in rat ovaries at 1 hour after intravenous dose of 120 microCi of drug in 10%ethanol saline; assay type: ADME, organism-based, Female gonad
Summary of the method: as §1

[15] = test system: Rattus norvegicus; experiment: Tested in vivo for the biodistribution in rat muscle after 3 hours following an intravenous dose of 120 microCi of drug in 10%ethanol saline; assay type: ADME, organism-based, Muscle tissue
Summary of the method: as §1

[16] = test system: Rattus norvegicus; experiment: Tested in vivo for the biodistribution in rat liver at 1 hour after intravenous dose of 120 microCi of drug in 10%ethanol saline; assay type: ADME, organism-based
Summary of the method: as §1

[17] = test system: Rattus norvegicus; experiment: Tested in vivo for the biodistribution in rat bone at 1 hour after intravenous dose of 120 microCi of the drug and 15 ug of estradiol; assay type: ADME, organism-based, Bone element
[18] = test system: Rattus norvegicus; experiment: Tested in vivo for the biodistribution in rat muscle at 1 hour after intravenous dose of 120 microCi of drug in 10%ethanol saline; assay type: ADME, organism-based, Muscle tissue
Summary of the method: as §1

[19] = test system: Rattus norvegicus; experiment: Tested in vivo for the biodistribution in blood of female rat after 3 hours following an intravenous dose of 120 microCi of drug in 10%ethanol saline; assay type: ADME, organism-based
Summary of the method: as §2

[20] = test system: Rattus norvegicus; experiment: Tested in vivo for the biodistribution in rat liver at 1 hour after intravenous dose of 120 microCi of the drug and 15 u g of estradiol; assay type: ADME, organism-based
Summary of the method: as §1

[21] = test system: Rattus norvegicus; experiment: Tested in vivo for the biodistribution in rat uterus/muscle at 1 hour after intravenous dose of 120 microCi of drug in 10%ethanol saline; assay type: ADME, organism-based, Muscle tissue
Summary of the method: as §3

[22] = test system: Rattus norvegicus; experiment: Tested in vivo for the biodistribution in rat uterus/blood at 1 hour after intravenous dose of 120 microCi of drug in 10%ethanol saline; assay type: ADME, organism-based
Summary of the method: as §3

[23] = test system: Rattus norvegicus; experiment: Tested in vivo for the biodistribution in blood of female rat at 1 hour after intravenous dose of 120 microCi of drug in 10%ethanol saline; assay type: ADME, organism-based
Summary of the method: as §2

[24] = target: T2, Alpha-fetoprotein (Rattus norvegicus) (UniProt P02773); experiment: Relative binding affinity for Alphafetoprotein
T2 sequence (whole entry): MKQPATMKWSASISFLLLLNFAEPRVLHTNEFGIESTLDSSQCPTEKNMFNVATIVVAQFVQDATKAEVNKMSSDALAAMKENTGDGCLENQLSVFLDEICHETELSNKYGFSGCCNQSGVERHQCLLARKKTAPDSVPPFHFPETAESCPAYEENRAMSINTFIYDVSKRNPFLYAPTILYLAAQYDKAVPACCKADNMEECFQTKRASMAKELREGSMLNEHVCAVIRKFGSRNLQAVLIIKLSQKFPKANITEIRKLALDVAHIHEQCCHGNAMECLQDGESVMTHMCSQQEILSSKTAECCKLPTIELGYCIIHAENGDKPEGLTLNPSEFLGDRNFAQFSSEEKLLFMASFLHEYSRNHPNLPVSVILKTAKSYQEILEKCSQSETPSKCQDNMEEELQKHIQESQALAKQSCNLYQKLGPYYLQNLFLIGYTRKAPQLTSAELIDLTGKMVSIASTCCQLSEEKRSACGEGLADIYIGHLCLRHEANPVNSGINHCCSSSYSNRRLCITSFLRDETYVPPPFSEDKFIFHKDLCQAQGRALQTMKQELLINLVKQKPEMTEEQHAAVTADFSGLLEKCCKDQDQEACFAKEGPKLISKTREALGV

[25] = test system: Rattus norvegicus; experiment: Tested in vivo for the biodistribution in rat uterus after 3 hours following an intravenous dose of 120 microCi of drug in 10%ethanol saline; assay type: ADME, organism-based
Summary of the method: as §1

[26] = test system: Rattus norvegicus; experiment: Tested in vivo for the biodistribution in rat bone at 1 hour after intravenous dose of 120 microCi of drug in 10%ethanol saline; assay type: ADME, organism-based, Bone element
Summary of the method: as §2

[27] = test system: Rattus norvegicus; experiment: Tested in vivo for the biodistribution in rat uterus at 1 hour after intravenous dose of 120 microCi of the drug and 15 micro g of estradiol; assay type: ADME, organism-based
Summary of the method: as §1

[28] = test system: Rattus norvegicus; experiment: Tested in vivo for the biodistribution in rat uterus at 1 hour after intravenous dose of 120 microCi of drug in 10%ethanol saline; assay type: ADME, organism-based
Summary of the method: as §1

[29] = test system: Rattus norvegicus; experiment: Tested in vivo for the biodistribution in rat fat at 1 hour after intravenous dose of 120 microCi of drug in 10%ethanol saline; assay type: ADME, organism-based, Adipose tissue
Summary of the method: as §2

[30] = target: T3, Sex hormone-binding globulin (Homo sapiens) (UniProt P04278); experiment: Relative binding affinity against sex steroid binding protein (SBP)
T3 sequence (whole entry): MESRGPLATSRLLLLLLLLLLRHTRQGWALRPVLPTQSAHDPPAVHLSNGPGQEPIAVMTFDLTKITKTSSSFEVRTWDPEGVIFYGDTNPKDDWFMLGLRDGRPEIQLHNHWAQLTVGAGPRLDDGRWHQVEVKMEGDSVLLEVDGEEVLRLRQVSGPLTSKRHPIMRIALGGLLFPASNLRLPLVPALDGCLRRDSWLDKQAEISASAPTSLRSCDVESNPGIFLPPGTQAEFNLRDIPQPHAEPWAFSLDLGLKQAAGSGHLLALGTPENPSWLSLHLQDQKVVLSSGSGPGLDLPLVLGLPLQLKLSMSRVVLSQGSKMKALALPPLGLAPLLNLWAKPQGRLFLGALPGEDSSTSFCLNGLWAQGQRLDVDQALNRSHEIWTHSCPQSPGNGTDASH

[31] = test system: Rattus norvegicus; experiment: Tested in vivo for the biodistribution in rat fat at 1 hour after intravenous dose of 120 microCi of the drug and 15 micro g of estradiol; assay type: ADME, organism-based, Adipose tissue
[32] = test system: Rattus norvegicus; experiment: Tested in vivo for the biodistribution in rat ovaries after 3 hours following an intravenous dose of 120 microCi of drug in 10%ethanol saline; assay type: ADME, organism-based, Female gonad
Summary of the method: as §1

[33] = test system: Rattus norvegicus; experiment: Tested in vivo for the biodistribution in rat kidney after 3 hours following an intravenous dose of 120 microCi of drug in 10%ethanol saline; assay type: ADME, organism-based
Summary of the method: as §2

[34] = target: T1, Estrogen receptor (Rattus norvegicus); remark: listed apart in the source
[35] = test system: Rattus norvegicus; experiment: Tested in vivo for the biodistribution in rat uterus/muscle at 1 hour after intravenous dose of 120 microCi of the drug and 15 micro g of estradiol; assay type: ADME, organism-based, Muscle tissue
Summary of the method: as §3

- NSB [1]: 0.63
- logP [2]: 2.81
- Injected [3]: 0.466%
- Injected [4]: 2.051%
- Injected (dose/g) [5]: 1.189%
- Injected (dose/g) [6]: 3.388%
- Injected (dose/g) [7]: 1.201%
- Injected (dose/g) [8]: 1.483%
- Injected [9]: 2.273%
- Injected [10]: 0.131%
- Injected [11]: 0.857%
- Injected [12]: 9.05%
- Injected [13]: 1.486%
- Injected (dose/g) [14]: 1.91%
- Injected (dose/g) [15]: 0.151%
- Injected (dose/g) [16]: 2.957%
- Injected [17]: 1.216%
- Injected (dose/g) [18]: 0.402%
- Injected [19]: 0.534%
- Injected [20]: 3.771%
- Injected [21]: 15.22%
- Injected (dose/g) [22]: 5.631%
- Injected [23]: 0.949%
- relative binding affinity (RBA) [24]: 20
- Injected [25]: 1.176%
- Injected (dose/g) [26]: 1.008%
- Injected [27]: 1.257%
- Injected [28]: 4.994%
- Injected [29]: 0.31%
- relative binding affinity (RBA) [30]: 8.9
- Injected (dose/g) [31]: 0.391%
- Injected [32]: 0.615%
- Injected [33]: 0.821%
- BSI [34]: 19
- Injected [35]: 2.685%
Compound: C[C@]12CC[C@@H]3c4ccc(O)cc4CC[C@H]3[C@@H]1C[C@H](F)[C@@H]2O
